The source of these data is ChEMBL document CHEMBL4145601, “Novel Nitric Oxide Donors of Phenylsulfonylfuroxan and 3-Benzyl Coumarin Derivatives as Potent Antitumor Agents” (ACS Med Chem Lett, 2018).

Data set [1] can be described thus: Antiproliferative activity against human KBV cells after 48 hrs by MTT assay. The class given is functional, cell-based. Put shortly: (§1)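 Drug-resistant human tumour lines were A2780/CDDP (cisplatin-resistant ovarian), MDA-MB-231/Gem (gemcitabine-resistant breast), MCF-7/ADR and KB-V. Antiproliferation was read by MTT assay. IC50 is the mean of triplicate determinations.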
For orientation: Formazan colour is commonly taken as a measure of viable cells.

The test system of a further data set is KB. Description: Antiproliferative activity against human KB cells after 48 hrs by MTT assay. It is filed as functional, cell-based. Put shortly:
(§2)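 Human tumour lines were HeLa (cervical), SKOV3, OVCA429, OVCA433 and A2780 (ovarian), A549 (non-small cell lung), MDA-MB-231 and MCF-7 (breast), and KB (oral epidermoid). Antiproliferation was read by MTT assay. IC50 is the mean of triplicate determinations.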

A short description of data set [2]: Resistance ratio of IC50 for human KBV cells to IC50 for human KB cells. It is filed as functional. Put shortly: (§3)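 Resistance ratio = IC50 in the resistant line / IC50 in the drug-sensitive parent line. Each IC50 came from MTT assays, mean of triplicate determinations.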
In a further data set the test system is MDA-MB-231. The data set can be described thus: Antiproliferative activity against human MDA-MB-231 cells after 48 hrs by MTT assay. The class given is functional, cell-based. The settings on record: MDA-MB-231, 48 h.
A short description of data set [3]: Antiproliferative activity against human MDA-MB-231/Gem cells after 48 hrs by MTT assay. The class given is functional, cell-based.
A short description of data set [4]: Resistance ratio of IC50 for human MDA-MB-231/Gem cells to IC50 for human MDA-MB-231 cells. The class given is functional. The essentials: as §3
For the next data set, the system named is MCF-10A. Description: Cytotoxicity against human MCF10A cells after 72 hrs by MTS assay. It is filed as cell-based. The essentials: (§4)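 Non-tumour human cells were HUVEC (umbilical vein endothelial), T29 (immortalized, nontumorigenic ovarian epithelial), WI-38 (lung fibroblasts) and MCF-10A (nontumorigenic breast epithelial). Viability was read by tetrazolium assay. IC50 is the mean of triplicate determinations.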

Data set [5] can be described thus: Antiproliferative activity against human OVCA433 cells after 48 hrs by MTT assay. It is filed as functional, cell-based. The settings on record: OVCA433, 48 h. The essentials: as §2
Another data set concerns MM1.S. The data set can be described thus: Antiproliferative activity against human MM1S cells after 72 hrs by MTS assay. The class given is functional, cell-based.
Data set [6] is described as follows: Drug metabolism in human A2780 cells assessed as nitric oxide release at 100 uM after 150 mins by Griess assay. The class given is ADME, cell-based. As to conditions: a2780, 2.5 h. Background: Griess reagent forms a coloured azo dye with nitrite.
Data set [7] is described as follows: Antiproliferative activity against human A2780/CDDP cells after 48 hrs by MTT assay. It is filed as functional, cell-based. The essentials: as §1
Data set [8] is described as follows: Antiproliferative activity against human OVCA429 cells after 48 hrs by MTT assay. As to conditions: OVCA429, 48 h. The class given is functional, cell-based. The essentials:
as §2

The subject of another data set is A549. The data set can be described thus: Antiproliferative activity against human A549 cells after 48 hrs by MTT assay. The settings on record: A549, 48 h. The class given is functional, cell-based. The essentials:
as §2

The next data set has as its system MV4-11. The data set can be described thus: Antiproliferative activity against human MV411 cells after 72 hrs by MTS assay. The class given is functional, cell-based. The settings on record: MV4-11, 72 h. The essentials:
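Human myeloid leukaemia MV-4-11 cells; antiproliferation read by MTS assay. IC50 is the mean of triplicate determinations.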

In a further data set the test system is NCI/ADR-RES. Description: Antiproliferative activity against human MCF7/ADR cells after 48 hrs by MTT assay. The class given is functional, cell-based. Put shortly:
as §1

Data set [9] relates to A2780. Description: Induction of apoptosis in human A2780 cells assessed as increase in late apoptotic cells at 10 to 20 nM measured after 24 hrs by Annexin-V-FITC/propidium iodide staining based flow cytometric method. It is filed as functional, cell-based.
For another data set, the system named is SK-OV-3. Description: Antiproliferative activity against human SKOV3 cells after 48 hrs by MTT assay. The class given is functional, cell-based. The settings on record: SK-OV-3, 48 h. The essentials:
as §2

A further data set relates to HeLa. Description: Antiproliferative activity against human HeLa cells after 48 hrs by MTT assay. The class given is functional, cell-based. The essentials:
as §2

The nature of data set [10]: Cytotoxicity against human T29 cells after 48 hrs by MTT assay. It is filed as cell-based. As to conditions: T29, 48 h. Put shortly:
as §4

The test system of a further data set is MCF7. Description: Antiproliferative activity against human MCF7 cells after 48 hrs by MTT assay. It is filed as functional, cell-based. As to conditions: MCF7, 48 h. Put shortly:
as §2

A further data set deals with WI-38. Description: Cytotoxicity against human WI38 cells after 72 hrs by MTS assay. It is filed as cell-based. As to conditions: WI-38, 72 h. Put shortly:
as §4

For data set [11], the system named is A2780. Description: Antiproliferative activity against human A2780 cells after 48 hrs by MTT assay. The class given is functional, cell-based. As to conditions: A2780, 48 h. Put shortly:
as §2

For another data set, the system named is HUVEC. The data set can be described thus: Cytotoxicity against HUVEC after 48 hrs by MTT assay. The class given is cell-based. As to conditions: Homo sapiens. Put shortly:
as §4

pIC50: −log10 of the molar value. Calls of active or inactive are those of the source. No cut-off for these calls is given here.

Consider `CC[C@]1(O)C[C@H]2CN(CCc3c([nH]c4ccccc34)[C@@](C(=O)OC)(c3cc4c(cc3OC)N(C=O)[C@H]3[C@@](O)(C(=O)OC)[C@H](OC(C)=O)[C@]5(CC)C=CCN6CC[C@]43[C@@H]65)C2)C1` [VINCRISTINE], for which the negative-log IC50 (pIC50) (in general, −log10 of the IC50, conventionally taken in molar units) in [1] is 6.38; with KB, 9.19. Besides, in data set [2], the “Ratio IC50” value was found to be 646.
As for `Nc1ccn([C@@H]2O[C@H](CO)[C@@H](O)C2(F)F)c(=O)n1` [GEMCITABINE], the pIC50 with MDA-MB-231 is 7.44; in data set [3], less than 4.30. Moreover, the “Ratio IC50” value in data set [4] is more than 1373.
Regarding `Cc1cc(=O)oc2cc(OCCOc3no[n+]([O-])c3S(=O)(=O)c3ccccc3)ccc12`, the negative-log IC50 (pIC50) was 6.18 in the data set on MCF-10A; 6.88 in data set [5]; 7.60 in data set [1]; 7.68 in the data set on MM1.S; 6.90 with KB; 7.07 in data set [7]. Also, the pIC50 was 7.39 in data set [8]; 7.34 with A549; 7.55 in the data set on MV4-11; 6.80 in the data set with NCI/ADR-RES; 7.33 with SK-OV-3; 7.21 with HeLa. Further, the negative-log IC50 (pIC50) is 5.74 in data set [10]; 6.35 with MCF7; 7.05 in the data set on WI-38; 7.68 in the data set on A2780 [11]; 6.89 in the data set with HUVEC. Moreover, the Drug metabolism result in data set [6] is on record as “Metabolite_Detected”. Besides, the outcome in the data set with A2780 [9] was Active.
